Test results published in ChEMBL document CHEMBL1138172, “Selective irreversible inhibition of fructose 1,6-bisphosphate aldolase from Trypanosoma brucei” (J Med Chem, 2006).
The source made the active and inactive calls. No cut-off for these calls is given here.

Assays:
[1] = target: Fructose-bisphosphate aldolase B (Homo sapiens) (UniProt P05062); assay: Residual activity against human liver class1 Aldolase at 100 uM after 15 min
[2] = target: T1, Fructose-bisphosphate aldolase, glycosomal (Trypanosoma brucei brucei) (UniProt P07752); assay: Protection of inhibitory activity by NBP against Trypanosoma brucei aldolase at 1 mM after 5 min; design: scale not given: the % may be the effect or the level left
T1 sequence (whole entry): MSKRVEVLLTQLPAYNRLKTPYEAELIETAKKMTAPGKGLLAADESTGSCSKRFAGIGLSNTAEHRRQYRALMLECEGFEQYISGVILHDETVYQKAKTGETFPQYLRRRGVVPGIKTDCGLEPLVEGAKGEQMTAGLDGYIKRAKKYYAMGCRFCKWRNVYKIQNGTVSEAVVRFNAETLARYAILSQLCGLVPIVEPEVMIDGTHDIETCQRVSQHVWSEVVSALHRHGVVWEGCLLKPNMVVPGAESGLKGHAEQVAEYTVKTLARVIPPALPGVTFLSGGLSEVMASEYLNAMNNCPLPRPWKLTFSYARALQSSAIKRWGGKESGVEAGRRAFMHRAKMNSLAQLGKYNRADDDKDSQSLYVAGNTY

[3] = target: T1, Fructose-bisphosphate aldolase, glycosomal (Trypanosoma brucei brucei); assay: Protection of inhibitory activity by HBP against Trypanosoma brucei aldolase at 0.1 mM after 15 min; design: scale not given: the % may be the effect or the level left
[4] = target: T1, Fructose-bisphosphate aldolase, glycosomal (Trypanosoma brucei brucei); assay: Protection of inhibitory activity by DHAP against Trypanosoma brucei aldolase at 0.25 mM after 5 min; design: scale not given: the % may be the effect or the level left
[5] = target: T1, Fructose-bisphosphate aldolase, glycosomal (Trypanosoma brucei brucei); assay: Residual activity against Trypanosoma brucei class1 Aldolase at 0.5 mM after 5 min
[6] = target: T1, Fructose-bisphosphate aldolase, glycosomal (Trypanosoma brucei brucei); assay: Protection of inhibitory activity by NBP against Trypanosoma brucei aldolase at 1 mM after 15 min; design: scale not given: the % may be the effect or the level left
[7] = target: T1, Fructose-bisphosphate aldolase, glycosomal (Trypanosoma brucei brucei); assay: Residual activity against Trypanosoma brucei class1 Aldolase at 0.02 mM after 5 min
[8] = target: T2, Aldolase (Plasmodium falciparum) (UniProt Q27744); assay: Residual activity against Plasmodium falciparum class1 Aldolase at 100 uM after 15 min
T2 sequence (whole entry): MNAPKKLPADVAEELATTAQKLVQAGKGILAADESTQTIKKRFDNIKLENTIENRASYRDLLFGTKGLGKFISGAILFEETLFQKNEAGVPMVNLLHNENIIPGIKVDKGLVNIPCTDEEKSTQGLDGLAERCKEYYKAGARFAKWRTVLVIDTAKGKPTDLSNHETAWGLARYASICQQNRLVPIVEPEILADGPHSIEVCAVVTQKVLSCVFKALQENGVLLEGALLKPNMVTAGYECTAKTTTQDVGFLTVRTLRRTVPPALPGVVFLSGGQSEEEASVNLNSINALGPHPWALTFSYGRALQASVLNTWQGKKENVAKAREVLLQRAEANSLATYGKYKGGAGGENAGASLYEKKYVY
How it was run: (§1)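 Aldolases from different sources, including mammalian (human liver) and protozoan parasite enzymes, were each incubated at 0.2 mg/mL with the inhibitor at 100 µM. Residual enzyme activity was then measured.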

[9] = target: T1, Fructose-bisphosphate aldolase, glycosomal (Trypanosoma brucei brucei); assay: Protection of inhibitory activity by FBP against Trypanosoma brucei aldolase at 10 mM after 5 min; design: scale not given: the % may be the effect or the level left
[10] = target: T1, Fructose-bisphosphate aldolase, glycosomal (Trypanosoma brucei brucei); assay: Protection of inhibitory activity by DHAP against Trypanosoma brucei aldolase at 0.5 mM after 5 min; design: scale not given: the % may be the effect or the level left
[11] = target: T3, Fructose-bisphosphate aldolase A (Oryctolagus cuniculus) (UniProt P00883); assay: Residual activity against rabbit muscle class1 Aldolase at 0.1 mM after 5 min; conditions: Muscle tissue
T3 sequence (whole entry): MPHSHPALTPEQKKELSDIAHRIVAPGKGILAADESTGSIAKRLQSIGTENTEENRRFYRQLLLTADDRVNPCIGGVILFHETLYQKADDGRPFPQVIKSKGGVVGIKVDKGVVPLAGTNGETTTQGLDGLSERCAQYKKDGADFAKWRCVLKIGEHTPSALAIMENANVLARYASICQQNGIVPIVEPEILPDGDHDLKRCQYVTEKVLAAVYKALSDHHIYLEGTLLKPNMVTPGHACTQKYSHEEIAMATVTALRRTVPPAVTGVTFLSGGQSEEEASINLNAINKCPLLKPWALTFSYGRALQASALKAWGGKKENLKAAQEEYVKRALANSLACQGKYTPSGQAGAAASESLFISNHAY

[12] = target: T1, Fructose-bisphosphate aldolase, glycosomal (Trypanosoma brucei brucei); assay: Inhibitory activity against mutated recombinant Trypanosoma brucei aldolase K116M
[13] = target: T1, Fructose-bisphosphate aldolase, glycosomal (Trypanosoma brucei brucei); assay: Residual activity against Trypanosoma brucei class1 Aldolase at 0.5 mM after 15 min
[14] = target: T3, Fructose-bisphosphate aldolase A (Oryctolagus cuniculus); assay: Residual activity against rabbit muscle class1 Aldolase at 1 mM after 5 min; conditions: Muscle tissue
[15] = target: T3, Fructose-bisphosphate aldolase A (Oryctolagus cuniculus); assay: Residual activity against rabbit muscle class1 Aldolase at 1 mM after 15 min; conditions: Muscle tissue
[16] = target: T1, Fructose-bisphosphate aldolase, glycosomal (Trypanosoma brucei brucei); assay: Protection of inhibitory activity by DHAP against Trypanosoma brucei aldolase at 1 mM after 5 min; design: scale not given: the % may be the effect or the level left
[17] = target: T1, Fructose-bisphosphate aldolase, glycosomal (Trypanosoma brucei brucei); assay: Protection of inhibitory activity by DHAP against Trypanosoma brucei aldolase at 0.5 mM after 15 min; design: scale not given: the % may be the effect or the level left
[18] = target: T3, Fructose-bisphosphate aldolase A (Oryctolagus cuniculus); assay: Residual activity against rabbit muscle class1 Aldolase at 0.1 mM after 15 min; conditions: Muscle tissue
[19] = target: T1, Fructose-bisphosphate aldolase, glycosomal (Trypanosoma brucei brucei); assay: Protection of inhibitory activity by HBP against Trypanosoma brucei aldolase at 0.1 mM after 5 min; design: scale not given: the % may be the effect or the level left
[20] = target: T4, Fructose-1,6-bisphospate aldolase (Leishmania mexicana) (UniProt Q9U5N6); assay: Residual activity against Leishmania mexicana class1 Aldolase at 100 uM after 15 min
T4 sequence (whole entry): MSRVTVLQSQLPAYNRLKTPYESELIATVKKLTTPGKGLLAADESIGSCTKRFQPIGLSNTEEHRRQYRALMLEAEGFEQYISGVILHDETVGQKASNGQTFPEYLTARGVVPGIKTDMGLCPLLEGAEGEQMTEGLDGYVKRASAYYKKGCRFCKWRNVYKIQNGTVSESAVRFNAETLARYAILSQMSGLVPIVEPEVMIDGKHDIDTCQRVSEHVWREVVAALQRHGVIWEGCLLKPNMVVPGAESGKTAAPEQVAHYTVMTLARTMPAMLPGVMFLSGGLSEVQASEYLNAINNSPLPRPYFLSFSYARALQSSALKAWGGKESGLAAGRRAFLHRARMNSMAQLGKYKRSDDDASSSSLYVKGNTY
How it was run: as §1

[21] = target: T1, Fructose-bisphosphate aldolase, glycosomal (Trypanosoma brucei brucei); assay: Protection of inhibitory activity by FBP against Trypanosoma brucei aldolase at 1 mM after 15 min; design: scale not given: the % may be the effect or the level left
[22] = target: T1, Fructose-bisphosphate aldolase, glycosomal (Trypanosoma brucei brucei); assay: Protection of inhibitory activity by HBP against Trypanosoma brucei aldolase at 1 mM after 15 min; design: scale not given: the % may be the effect or the level left
[23] = target: T1, Fructose-bisphosphate aldolase, glycosomal (Trypanosoma brucei brucei); assay: Residual activity against Trypanosoma brucei class1 Aldolase at 0.02 mM after 15 min
[24] = target: T1, Fructose-bisphosphate aldolase, glycosomal (Trypanosoma brucei brucei); assay: Protection of inhibitory activity by FBP against Trypanosoma brucei aldolase at 10 mM after 15 min; design: scale not given: the % may be the effect or the level left
[25] = target: T1, Fructose-bisphosphate aldolase, glycosomal (Trypanosoma brucei brucei); assay: Protection of inhibitory activity by DHAP against Trypanosoma brucei aldolase at 1 mM after 15 min; design: scale not given: the % may be the effect or the level left
[26] = target: T1, Fructose-bisphosphate aldolase, glycosomal (Trypanosoma brucei brucei); assay: Protection of inhibitory activity by DHAP against Trypanosoma brucei aldolase at 10 mM after 15 min; design: scale not given: the % may be the effect or the level left
[27] = target: T1, Fructose-bisphosphate aldolase, glycosomal (Trypanosoma brucei brucei); assay: Protection of inhibitory activity by DHAP against Trypanosoma brucei aldolase at 10 mM after 5 min; design: scale not given: the % may be the effect or the level left
[28] = target: T5, Fructose-bisphosphate aldolase, glycosomal (Trypanosoma brucei brucei, UniProt P07752); assay: Inhibition of Trypanosoma brucei class1 Aldolase
T5 sequence (P07752 whole entry): T1 sequence (whole entry)

[29] = target: T1, Fructose-bisphosphate aldolase, glycosomal (Trypanosoma brucei brucei); assay: Residual activity against Trypanosoma brucei class1 Aldolase at 100 uM after 15 min
How it was run: as §1

[30] = target: T1, Fructose-bisphosphate aldolase, glycosomal (Trypanosoma brucei brucei); assay: Protection of inhibitory activity by FBP against Trypanosoma brucei aldolase at 1 mM after 5 min; design: scale not given: the % may be the effect or the level left
[31] = target: T1, Fructose-bisphosphate aldolase, glycosomal (Trypanosoma brucei brucei); assay: Protection of inhibitory activity by HBP against Trypanosoma brucei aldolase at 1 mM after 5 min; design: scale not given: the % may be the effect or the level left
[32] = target: T1, Fructose-bisphosphate aldolase, glycosomal (Trypanosoma brucei brucei); assay: Protection of inhibitory activity by DHAP against Trypanosoma brucei aldolase at 0.25 mM after 15 min; design: scale not given: the % may be the effect or the level left

Chain of Fructose-bisphosphate aldolase B (Homo sapiens) (P05062 whole entry, looked up): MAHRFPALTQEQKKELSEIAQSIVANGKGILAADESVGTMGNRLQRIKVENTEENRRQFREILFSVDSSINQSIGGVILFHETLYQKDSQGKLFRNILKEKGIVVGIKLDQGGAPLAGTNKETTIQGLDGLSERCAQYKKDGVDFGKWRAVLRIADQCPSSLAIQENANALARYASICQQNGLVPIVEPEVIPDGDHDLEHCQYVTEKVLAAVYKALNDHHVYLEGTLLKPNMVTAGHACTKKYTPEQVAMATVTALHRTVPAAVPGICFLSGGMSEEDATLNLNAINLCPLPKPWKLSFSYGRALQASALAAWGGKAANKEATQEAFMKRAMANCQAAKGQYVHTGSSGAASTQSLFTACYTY

O=Cc1c(O)ccc2cc(OP(=O)(O)O)ccc12
Activity [1]: 100% | Activity [2]: 100% | Activity [3]: 100% | Activity [4]: 56% | Activity [5]: < 20% | Activity [6]: 100% | Activity [7]: 75% | Activity [8]: 30% | Activity [9]: 100% | Activity [10]: 63% | Activity [11]: 100% | inhibition [12]: inactive | Activity [13]: 0% | Activity [14]: 80% | Activity [15]: 80% | Activity [16]: 60% | Activity [17]: 44% | Activity [18]: 100% | Activity [19]: 100% | Activity [20]: 15% | Activity [21]: 51% | Activity [22]: 100% | Activity [23]: 50% | Activity [24]: 89% | Activity [25]: 52% | Activity [26]: 70% | Activity [27]: 80% | Ki [28]: 23 µM | Activity [29]: < 0.5% | Activity [30]: 80% | Activity [31]: 100% | Activity [32]: 48%
